Where a SMILES comes first, the peptide text is derived from it. Where no end group is shown, it is not given here. [ ]: non-standard residue; d: D form. The star is where a group is joined. pY = N[C@@H](Cc1ccc(OP(=O)(O)O)cc1)C(=O)O; Cbz = O=C(OCc1ccccc1)*
How the values were obtained:
[1] = test system: PTPN18 mutants V65A, V65I, P272M; assay: Catalytic activity of PTPN18 pY+1 pocket mutants towards HER2 phospho-peptides; assay type: biochemical, human; settings: mutations V65A, V65I and P272M versus wild type
In short: (§1)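 Recombinant PTPN18 (wild type or mutant) hydrolysing pY-containing peptides at 37 °C in 50 mM 3,3-dimethylglutarate, pH 6.5, 1 mM DTT, 1 mM EDTA, ionic strength 0.15 M. Reactions are started by adding enzyme to 10 nM final. Read-out is tyrosine fluorescence (ex 280/em 305 nm) or inorganic-phosphate end-point at 620 nm. Kinetics are fitted by nonlinear least-squares regression.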

PTPN18 [2] = target: T1, PTPN18 (Homo sapiens, UniProt Q99952); assay: PTPN18-catalyzed hydrolysis of pY-containing peptides; assay type: biochemical; settings: for Kcat/Km of PTPN18: calculated; for Kcat/Km of PTPN18 / Kcat for PTPN18 catalysis: range over the three peptides, pH 6.5, 37 °C, 10 nM PTPN18
T1 sequence (Q99952 6-300): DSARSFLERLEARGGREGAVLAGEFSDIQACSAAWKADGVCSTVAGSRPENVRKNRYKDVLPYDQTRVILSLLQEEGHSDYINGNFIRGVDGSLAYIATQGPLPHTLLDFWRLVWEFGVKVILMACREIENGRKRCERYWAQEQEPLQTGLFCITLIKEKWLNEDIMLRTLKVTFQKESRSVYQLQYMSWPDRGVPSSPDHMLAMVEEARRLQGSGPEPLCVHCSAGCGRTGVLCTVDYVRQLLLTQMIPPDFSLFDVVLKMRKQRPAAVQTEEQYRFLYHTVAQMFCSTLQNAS
In short: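 Peptide dephosphorylation by the phosphatase, read by two methods: tyrosine fluorescence gain (excitation 280 nm, emission 305 nm) and an end-point inorganic phosphate assay at 620 nm. Conditions were 37 °C in 50 mM 3,3-dimethylglutarate pH 6.5, 1 mM DTT, 1 mM EDTA, ionic strength 0.15 M. Reactions started with enzyme at 10 nM final. Kinetics came from nonlinear least-squares regression.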

PTPN18 [3] = target: T1, PTPN18; assay: pNPP phosphatase assay; assay type: biochemical; settings: PTPN18 versus PTP1B, DMG buffer, 37 °C
[4] = test system: HER2 level in HepG2 cells; assay: EGF-induced HER2 degradation with proteasome inhibitor; assay type: cell-based; settings: 100 ng/ml EGF
In short: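 HepG2 cells are transfected with control vector or PTPN18, preincubated with MG-132, then exposed to EGF for a time course. HER2 is detected by western blot with a specific antibody and quantified.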

[5] = test system: PTPN18 mutants R198A, R198E; assay: Catalytic activity of PTPN18 R198 mutants towards HER2 phospho-peptides; assay type: biochemical, human; settings: R198 changed to Ala or Glu versus wild type
In short: as §1

PTPN18 V65I = target: T2, PTPN18 V65I (UniProt Q99952 1-460, V65I); assay: cell-based or functional assay
T2 sequence (looked up): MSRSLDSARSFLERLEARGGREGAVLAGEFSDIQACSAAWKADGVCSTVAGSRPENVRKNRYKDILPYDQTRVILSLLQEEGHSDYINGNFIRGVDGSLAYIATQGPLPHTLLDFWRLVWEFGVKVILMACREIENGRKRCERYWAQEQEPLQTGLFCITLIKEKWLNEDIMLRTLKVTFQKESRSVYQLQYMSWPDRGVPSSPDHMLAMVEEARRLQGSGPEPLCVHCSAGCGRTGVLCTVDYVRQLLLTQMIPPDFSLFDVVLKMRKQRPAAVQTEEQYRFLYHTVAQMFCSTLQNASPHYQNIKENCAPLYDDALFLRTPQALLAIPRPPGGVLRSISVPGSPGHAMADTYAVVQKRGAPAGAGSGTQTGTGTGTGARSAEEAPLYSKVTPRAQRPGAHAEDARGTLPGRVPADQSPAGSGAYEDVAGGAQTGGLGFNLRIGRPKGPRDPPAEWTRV

PTPN18 P272M = target: T3, PTPN18 P272M (UniProt Q99952 1-460, P272M); assay: cell-based or functional assay
T3 sequence (looked up): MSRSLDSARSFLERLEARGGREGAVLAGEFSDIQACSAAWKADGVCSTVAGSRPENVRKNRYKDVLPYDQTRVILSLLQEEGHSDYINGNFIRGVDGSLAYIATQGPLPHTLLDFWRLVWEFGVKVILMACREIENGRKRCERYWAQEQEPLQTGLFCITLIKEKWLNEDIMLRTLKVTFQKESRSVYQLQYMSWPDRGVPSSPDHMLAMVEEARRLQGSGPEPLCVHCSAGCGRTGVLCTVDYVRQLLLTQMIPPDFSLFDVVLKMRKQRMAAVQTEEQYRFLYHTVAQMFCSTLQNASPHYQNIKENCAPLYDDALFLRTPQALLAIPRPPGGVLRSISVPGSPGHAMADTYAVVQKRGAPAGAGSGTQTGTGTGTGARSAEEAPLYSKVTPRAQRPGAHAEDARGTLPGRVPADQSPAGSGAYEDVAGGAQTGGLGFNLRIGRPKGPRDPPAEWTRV

PTPN18 V65A = target: T4, PTPN18 V65A (UniProt Q99952 1-460, V65A); assay: cell-based or functional assay
T4 sequence (looked up): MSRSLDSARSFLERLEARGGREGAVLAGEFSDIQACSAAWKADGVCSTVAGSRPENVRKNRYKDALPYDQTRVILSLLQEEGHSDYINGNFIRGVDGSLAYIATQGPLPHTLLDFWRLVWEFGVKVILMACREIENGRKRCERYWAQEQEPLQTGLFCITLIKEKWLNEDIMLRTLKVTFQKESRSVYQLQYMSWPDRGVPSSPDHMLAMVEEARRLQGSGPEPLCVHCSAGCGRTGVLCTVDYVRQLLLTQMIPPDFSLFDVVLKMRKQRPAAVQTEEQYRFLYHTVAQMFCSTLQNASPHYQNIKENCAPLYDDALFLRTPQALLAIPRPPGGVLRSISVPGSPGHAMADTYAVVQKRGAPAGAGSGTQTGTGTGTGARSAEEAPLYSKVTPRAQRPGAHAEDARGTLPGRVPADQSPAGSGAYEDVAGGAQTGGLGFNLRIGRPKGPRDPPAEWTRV

Ac-ENPE pY^1196 LTPQ-NH2 [HER2 pY^1196]
Decrease of PTPN18 activity towards the peptide by mutation [1]: > 2 fold
Kcat/Km of PTPN18 relative to its Kcat/Km towards HER2 pY^1248 (PTPN18 [2]): approximately half
Kcat/Km of PTPN18 (PTPN18 [2]): 400000 to 800000 M⁻¹ s⁻¹
Kcat for PTPN18 catalysis (PTPN18 [2]): 4 to 11.2 s⁻¹

O=[N+]([O-])c1ccc(OP(=O)(O)O)cc1 [pNPP, para-nitrophenyl phosphate]
Kcat/Km of PTPN18 lower than that of PTP1B (PTPN18 [3]): 2000 fold

CC(C)C[C@@H](C=O)NC(=O)[C@H](CC(C)C)NC(=O)[C@H](CC(C)C)NC(=O)OCc1ccccc1 [MG132] (Cbz-Leu-Leu-Leu-aldehyde)
Effect on PTPN18-overexpression-promoted HER2 degradation ([4]; HepG2 cells transfected with PTPN18, 5 μM MG-132 for 16 h): almost abolished
Endogenous HER2 expression level ([4]; HepG2 cells, 5 μM MG-132 preincubated for 16 h): significantly increased

Ac-ENPEpY^1248 LGLD-NH2 [HER2 pY^1248]
Decrease of PTPN18 activity towards the peptide by mutation [5]: 2-3 fold
Decrease of PTPN18 activity towards the peptide by mutation [1]: > 2 fold
Kcat/Km of PTPN18 (PTPN18 [2]): 400000 to 800000 M⁻¹ s⁻¹
Kcat for PTPN18 catalysis (PTPN18 [2]): 4 to 11.2 s⁻¹

PLQRpY^1112 SEDP [HER2 pY^1112]
Decrease of PTPN18 activity towards the peptide by mutation [5]: 2-3 fold
Kcat/Km of PTPN18 (PTPN18 [2]): 400000 to 800000 M⁻¹ s⁻¹
Kcat for PTPN18 catalysis (PTPN18 [2]): 4 to 11.2 s⁻¹

HER2 pY^1221pY^1222: HER2 doubly phosphorylated Y1221/Y1222 site phospho-peptide (FDNL[pY][pY]WDQD)
PTPN18 activity towards the peptide (in words) (PTPN18 [2]): very weak activity

B1: HER2 pY1248 phospho-peptide (Ac-ENPEpY1248LGLD-NH2) (peptide)
peptide: Ac-ENPE[pY]LGLD-NH2
SMILES: CC(=O)N[C@@H](CCC(=O)O)C(=O)N[C@@H](CC(N)=O)C(=O)N1CCC[C@H]1C(=O)N[C@@H](CCC(=O)O)C(=O)N[C@@H](Cc1ccc(OP(=O)(O)O)cc1)C(=O)N[C@@H](CC(C)C)C(=O)NCC(=O)N[C@@H](CC(C)C)C(=O)N[C@@H](CC(=O)O)C(N)=O
decrease of PTPN18 activity towards the peptide (Figure 6B) (PTPN18 V65I): > 2 fold
decrease of PTPN18 activity towards the peptide (Figure 6B) (PTPN18 P272M): > 2 fold
decrease of PTPN18 activity towards the peptide (Figure 6B) (PTPN18 V65A): > 2 fold

B2: HER2 pY1196 phospho-peptide (Ac-ENPEpY1196LTPQ-NH2) (peptide)
peptide: Ac-ENPE[pY]LTPQ-NH2
SMILES: CC(=O)N[C@@H](CCC(=O)O)C(=O)N[C@@H](CC(N)=O)C(=O)N1CCC[C@H]1C(=O)N[C@@H](CCC(=O)O)C(=O)N[C@@H](Cc1ccc(OP(=O)(O)O)cc1)C(=O)N[C@@H](CC(C)C)C(=O)N[C@H](C(=O)N1CCC[C@H]1C(=O)N[C@@H](CCC(N)=O)C(N)=O)[C@@H](C)O
decrease of PTPN18 activity towards the peptide (Figure 6B) (PTPN18 V65I): > 2 fold
decrease of PTPN18 activity towards the peptide (Figure 6B) (PTPN18 P272M): > 2 fold
decrease of PTPN18 activity towards the peptide (Figure 6B) (PTPN18 V65A): > 2 fold

— PMC4152746 (Cell Research, 2014)
